In ChEMBL document CHEMBL5674883, “The Heterochromatin Landscape in Migrating Cells and the Importance of H3K27me3 for Associated Transcriptome Alterations” (Cells, 2018) one finds log2FC data, which are given here for two compounds.

SMILES strings stand for the structures.

Assay type in all cases: cell-based
Assay [1] concerns the target Histone-lysine N-methyltransferase EZH2 (Mus musculus) (UniProt Q61188). Kind of assay: Inhibition of EZH2 in mouse B16-F1 migrating cells assessed as fold change in H3K27me3-dependent regulated Id1-mRNA expression at 3 uM measured by […] analysis relative to control cells. The method in brief:
(§1)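 Confluent B16-F1 cells on fibronectin-coated plates were scratched at multiple sites, washed once with DMEM and left to migrate 3 h in growth medium (37 °C, 7% CO2); unscratched cells served as control. GSK343 (3 µM) was added 3 h before lysis. Poly A mRNA was sequenced (RNA-seq), with 5 replicates for untreated and 3 for treated cells. Differential expression was called by linear model with batch correction, at FDR <0.05 and fold change ≥1.3.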

For assay [2] the target is unchanged. The experiment in a line: Inhibition of EZH2 in mouse B16-F1 migrating cells assessed as fold change in H3K27me3-independent regulated Tmem179-mRNA expression at 3 uM measured by […] analysis relative to control cells. The method in brief:
as §1

Assay [3] shares this target. The experiment in a line: Inhibition of EZH2 in mouse B16-F1 migrating cells assessed as fold change in H3K27me3-independent regulated Skil-mRNA expression at 3 uM measured by […] analysis relative to control cells. The gist of the method: as §1
The target is the same in assay [4]. Kind of assay: Inhibition of EZH2 in mouse B16-F1 migrating cells assessed as fold change in H3K27me3-independent regulated Hells-mRNA expression at 3 uM measured by […] analysis relative to control cells. The gist of the method:
as §1

Assay [5] shares this target. The experiment in a line: Inhibition of EZH2 in mouse B16-F1 migrating cells assessed as fold change in H3K27me3-independent regulated Klf15-mRNA expression at 3 uM measured by […] analysis relative to control cells. The gist of the method: as §1
Assay [6] shares this target. The experiment in a line: Inhibition of EZH2 in mouse B16-F1 migrating cells assessed as fold change in H3K27me3-buffered regulated Mpp7-mRNA expression at 3 uM measured by […] analysis relative to control cells. The gist of the method: (§2)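 Confluent B16-F1 cells on fibronectin-coated plates, cultured at 37 °C and 7% CO2, were scratched at multiple sites to induce migration. They were then held 3 h in growth medium containing 3 µM GSK343, with the inhibitor added 3 h before lysis. Unscratched cells served as controls. Poly A mRNA was analysed by RNA-seq (n=3 GSK343, n=5 controls). Linear models removed batch effects, and buffered genes were those altered only under GSK343 (FDR <0.05, fold change >1.3).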

For assay [7] the target is unchanged. Kind of assay: Inhibition of EZH2 in mouse B16-F1 migrating cells assessed as fold change in H3K27me3-buffered regulated Slc39a14-mRNA expression at 3 uM measured by […] analysis relative to control cells. The gist of the method: as §1
For assay [8] the target is unchanged. The experiment in a line: Inhibition of EZH2 in mouse B16-F1 migrating cells assessed as fold change in H3K27me3-buffered regulated Sqle-mRNA expression at 3 uM measured by […] analysis relative to control cells. The gist of the method:
as §1

For assay [9] the target is unchanged. Kind of assay: Inhibition of EZH2 in mouse B16-F1 migrating cells assessed as fold change in H3K27me3-buffered regulated Tfcp2-mRNA expression at 3 uM measured by […] analysis relative to control cells. The gist of the method: as §1
Assay [10] has the same target. The experiment in a line: Inhibition of EZH2 in mouse B16-F1 migrating cells assessed as fold change in H3K27me3-buffered regulated Dzip3-mRNA expression at 3 uM measured by […] analysis relative to control cells. The gist of the method:
as §2

Assay [11] shares this target. The experiment in a line: Inhibition of EZH2 in mouse B16-F1 migrating cells assessed as fold change in H3K27me3-buffered regulated Cmpk2-mRNA expression at 3 uM measured by ChIP-seq analysis relative to control cells. The method in brief:
as §2

The target is the same in assay [12]. The experiment in a line: Inhibition of EZH2 in mouse B16-F1 migrating cells assessed as fold change in H3K27me3-buffered regulated Spag1-mRNA expression at 3 uM measured by […] analysis relative to control cells. The method in brief: as §1
The target is the same in assay [13]. The experiment in a line: Inhibition of EZH2 in mouse B16-F1 migrating cells assessed as fold change in H3K27me3-buffered regulated Ccdc18-mRNA expression at 3 uM measured by […] analysis relative to control cells. The gist of the method: as §2
Assay [14] has the same target. The experiment in a line: Inhibition of EZH2 in mouse B16-F1 migrating cells assessed as fold change in H3K27me3-buffered regulated Snhg5-mRNA expression at 3 uM measured by […] analysis relative to control cells. The method in brief:
as §1

Assay [15] concerns the target T1, RNA polymerase II (Mus musculus) (UniProt P08775+Q8CFI7+P97760+A0A3Q4L2S8+Q80UW8+P61219+P62488+Q923G2+P60898+O08740+Q63871+P62876). The experiment in a line: Inhibition of RNA polymerase II in mouse B16-F1 migrating cells assessed as fold change in Slc27a3-RNA stability at 0.1 mM measured by […] analysis relative to control cells.
In assay [16] the target is T1, RNA polymerase II (Mus musculus). Kind of assay: Inhibition of RNA polymerase II in mouse B16-F1 migrating cells assessed as fold change in Samd14-RNA stability at 0.1 mM measured by […] analysis relative to control cells.
The target is the same in assay [17]. The experiment in a line: Inhibition of RNA polymerase II in mouse B16-F1 migrating cells assessed as fold change in Adam17-RNA stability at 0.1 mM measured by […] analysis relative to control cells.
Assay [18] shares this target. Kind of assay: Inhibition of RNA polymerase II in mouse B16-F1 migrating cells assessed as fold change in Ptbp2-RNA stability at 0.1 mM measured by […] analysis relative to control cells.
Assay [19] has the same target. Kind of assay: Inhibition of RNA polymerase II in mouse B16-F1 migrating cells assessed as fold change in Shprh-RNA stability at 0.1 mM measured by […] analysis relative to control cells.
Assay [20] has the same target. The experiment in a line: Inhibition of RNA polymerase II in mouse B16-F1 migrating cells assessed as fold change in Nek7-RNA stability at 0.1 mM measured by ChIP-seq analysis relative to control cells.
Assay [21] has the same target. Kind of assay: Inhibition of RNA polymerase II in mouse B16-F1 migrating cells assessed as fold change in Fxr1-RNA stability at 0.1 mM measured by ChIP-seq analysis relative to control cells.
For assay [22] the target is unchanged. The experiment in a line: Inhibition of RNA polymerase II in mouse B16-F1 migrating cells assessed as fold change in Mex3c-RNA stability at 0.1 mM measured by ChIP-seq analysis relative to control cells.
For assay [23] the target is unchanged. The experiment in a line: Inhibition of RNA polymerase II in mouse B16-F1 migrating cells assessed as fold change in Mastl-RNA stability at 0.1 mM measured by ChIP-seq analysis relative to control cells.
Assay [24] has the same target. Kind of assay: Inhibition of RNA polymerase II in mouse B16-F1 migrating cells assessed as fold change in Kif18a-RNA stability at 0.1 mM measured by ChIP-seq analysis relative to control cells.

Chain of Histone-lysine N-methyltransferase EZH2 (Mus musculus) (Q61188 whole entry): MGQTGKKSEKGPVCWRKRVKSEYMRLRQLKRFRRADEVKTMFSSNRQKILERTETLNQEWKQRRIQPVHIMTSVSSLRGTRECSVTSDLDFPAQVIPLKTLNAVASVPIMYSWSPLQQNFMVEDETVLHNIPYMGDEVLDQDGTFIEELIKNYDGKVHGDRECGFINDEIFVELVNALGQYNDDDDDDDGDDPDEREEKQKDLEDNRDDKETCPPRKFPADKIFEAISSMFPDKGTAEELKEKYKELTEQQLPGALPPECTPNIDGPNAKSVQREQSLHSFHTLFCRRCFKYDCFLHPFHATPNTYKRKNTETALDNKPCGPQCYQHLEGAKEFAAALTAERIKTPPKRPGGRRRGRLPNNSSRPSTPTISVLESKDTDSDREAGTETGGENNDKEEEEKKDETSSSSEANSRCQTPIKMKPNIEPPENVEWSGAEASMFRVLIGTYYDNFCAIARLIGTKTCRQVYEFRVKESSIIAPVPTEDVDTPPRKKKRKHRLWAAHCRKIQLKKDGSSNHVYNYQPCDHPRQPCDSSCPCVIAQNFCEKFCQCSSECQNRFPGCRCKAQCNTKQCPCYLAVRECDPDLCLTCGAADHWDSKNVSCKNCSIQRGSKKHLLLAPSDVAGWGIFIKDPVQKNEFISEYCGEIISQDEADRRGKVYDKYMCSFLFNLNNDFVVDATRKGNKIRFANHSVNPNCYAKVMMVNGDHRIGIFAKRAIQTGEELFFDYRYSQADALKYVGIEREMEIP

For the compound `CCCc1cc(C)[nH]c(=O)c1CNC(=O)c1cc(-c2ccnc(N3CCN(C)CC3)c2)cc2c1cnn2C(C)C`, the log2FC in assay [1] is 0.16; in assay [2], 1.1; in [3], 0.42; in assay [4] it was -0.45; in assay [5], -0.5; in assay [6], 0.51. The log2FC in assay [7] was 0.46; in assay [8], 0.39; in [9], -0.38; in [10], -0.4; in [11], -0.46; in assay [12], -0.78. For the same compound, the log2FC is -0.87 in assay [13] and -0.89 in [14].
Consider `OC[C@H]1O[C@@H](n2cnc3cc(Cl)c(Cl)cc32)[C@H](O)[C@@H]1O`, for which the log2FC was 0.65 in assay [15]; 0.46 in [16]; -0.56 in assay [17]; -0.56 in [18]; -0.62 in assay [19]; -0.66 in assay [20]. For the same compound, the log2FC in [21] is -0.67; in assay [22] it was -0.71; in [23] it was -0.74; in assay [24] it was -1.13.
